Published values of several laboratories.
Target: Beta-2 adrenergic receptor (ADRB2, Homo sapiens, UniProt P07550)

Compound | observed | mode | method | tested at | endpoint | result
COc1ccc(S(=O)(=O)N2CCCCC2)cc1C | ligand displacement |  | radioligand | 10 µM | inhibition | < 30%
Nc1ncc(-c2nc(N3CCOCC3)nc(N3CCOCC3)n2)c(C(F)F)n1 | cell-free assay |  | radioligand | 10 µM | remaining signal | 98%
Cn1cncc1[C@@](O)(COc1ccc(C#N)cc1-c1ccc(OC(F)(F)F)cc1)c1ccc(C#N)cc1 | ligand displacement |  |  | 10 µM | inhibition | 23.1%
c1ccc(C(NCCNC(c2ccccc2)c2ccccc2)c2ccccc2)cc1 | cell-free assay |  |  | 10 µM | inhibition | 1%
CC(C)N1CCC[C@H]1CNC(=O)c1cn(C2CCCC2)c(=O)c2c1c1ccccc1n2C | ligand displacement |  | radioligand | 10 µM | inhibition | -8%
CC(C)Cn1cnc2c(N)nc3ccccc3c21 | ligand displacement |  | radioligand | 10 µM | inhibition | 18%
O=C(Nc1cccnn1)N1CCN([C@@H]2CCOc3cc(C(F)(F)F)ccc32)CC1 | cell-free assay |  |  | 20 µM | inhibition | 10%
CC(Cc1ccc2c(c1)OCO2)NCC(O)c1ccc(O)c(O)c1 (centres unmarked) | β-arrestin recruitment | agonist |  |  | Emax | 131%
Cc1c(N2CCNCC2)nc2ccc(Br)cc2c1C(=O)NC[C@H](CCC(=O)O)c1ccccc1Cl | ligand displacement |  |  | 10 µM | inhibition | 18.4%
CN(CCN1CCC(OC(=O)Nc2ccccc2-c2ccccc2)CC1)C(=O)c1ccc(CN2CCC(C(N)=O)CC2)cc1 | ligand displacement |  | radioligand | 1 µM | inhibition | -1%
O=C(NC[C@H](O)CO)[C@@H]1C[C@H](c2ccccc2)CCN1 (mixture of isomers) | ligand displacement |  | radioligand | 10 µM | inhibition | -15.9%
Clc1ccc2c(C3CCN(CCc4c[nH]c5ccccc45)CC3)c[nH]c2c1 | ligand displacement |  | radioligand | 10 µM | inhibition | 91%
CCN(CC)CCCC[C@H](NC(=O)[C@H](CC(C)C)NC(=O)[C@H](C)NC(=O)[C@H](Cc1ccccc1)NC(=O)c1ccc(C(C)(C)C)cc1)C(=O)N[C@@H](CO)C(=O)OC | ligand displacement |  | radioligand | 10 µM | remaining binding | 101%
COCc1c(-c2cc3cc(C)cc(OC)c3s2)c2c(N)ncnn2c1CN1CCNC(=O)C1 | ligand displacement |  | radioligand | 10 µM | inhibition | 14%
